In ChEMBL document CHEMBL3621116, “Benzimidazole Derivatives as Potent JAK1-Selective Inhibitors” (J Med Chem, 2015):
Activity calls are given as the source filed them. The rule behind the calls is not given here.

Key:
[1] = target: T1, Non-receptor tyrosine-protein kinase TYK2 (Homo sapiens, UniProt P29597); assay: Inhibition of Tyk2 (unknown origin) using 1 mM of ATP and Tyr3 peptide by Z'-LYTE kinase assay
[2] = species on record: Homo sapiens; assay: Selectivity ratio of IC50 for JAK2 (unknown origin) using 35 uM of ATP and Tyr6 peptide to IC50 for JAK1 (unknown origin) using 87 uM of ATP and Tyr6 peptide
Method in brief: (§1)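 JAK1 selectivity taken as IC50 against JAK2 or JAK3 divided by IC50 against JAK1. […] IC50s are means ± SD of three independent experiments.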

[3] = Half life in Sprague-Dawley rat at 5 mg/kg, iv; assay type: ADME, organism-based; details: in vivo
Method in brief: (§2)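 Rats dosed intravenously. Steady-state volume of distribution, systemic plasma clearance and plasma half-life derived from plasma concentration data.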

[4] = target: T2, Tyrosine-protein kinase JAK2 (Homo sapiens, UniProt O60674); assay: Inhibition of JAK2 (unknown origin) using 1 mM of ATP and Tyr6 peptide by Z'-LYTE kinase assay
T2 sequence (O60674 whole entry): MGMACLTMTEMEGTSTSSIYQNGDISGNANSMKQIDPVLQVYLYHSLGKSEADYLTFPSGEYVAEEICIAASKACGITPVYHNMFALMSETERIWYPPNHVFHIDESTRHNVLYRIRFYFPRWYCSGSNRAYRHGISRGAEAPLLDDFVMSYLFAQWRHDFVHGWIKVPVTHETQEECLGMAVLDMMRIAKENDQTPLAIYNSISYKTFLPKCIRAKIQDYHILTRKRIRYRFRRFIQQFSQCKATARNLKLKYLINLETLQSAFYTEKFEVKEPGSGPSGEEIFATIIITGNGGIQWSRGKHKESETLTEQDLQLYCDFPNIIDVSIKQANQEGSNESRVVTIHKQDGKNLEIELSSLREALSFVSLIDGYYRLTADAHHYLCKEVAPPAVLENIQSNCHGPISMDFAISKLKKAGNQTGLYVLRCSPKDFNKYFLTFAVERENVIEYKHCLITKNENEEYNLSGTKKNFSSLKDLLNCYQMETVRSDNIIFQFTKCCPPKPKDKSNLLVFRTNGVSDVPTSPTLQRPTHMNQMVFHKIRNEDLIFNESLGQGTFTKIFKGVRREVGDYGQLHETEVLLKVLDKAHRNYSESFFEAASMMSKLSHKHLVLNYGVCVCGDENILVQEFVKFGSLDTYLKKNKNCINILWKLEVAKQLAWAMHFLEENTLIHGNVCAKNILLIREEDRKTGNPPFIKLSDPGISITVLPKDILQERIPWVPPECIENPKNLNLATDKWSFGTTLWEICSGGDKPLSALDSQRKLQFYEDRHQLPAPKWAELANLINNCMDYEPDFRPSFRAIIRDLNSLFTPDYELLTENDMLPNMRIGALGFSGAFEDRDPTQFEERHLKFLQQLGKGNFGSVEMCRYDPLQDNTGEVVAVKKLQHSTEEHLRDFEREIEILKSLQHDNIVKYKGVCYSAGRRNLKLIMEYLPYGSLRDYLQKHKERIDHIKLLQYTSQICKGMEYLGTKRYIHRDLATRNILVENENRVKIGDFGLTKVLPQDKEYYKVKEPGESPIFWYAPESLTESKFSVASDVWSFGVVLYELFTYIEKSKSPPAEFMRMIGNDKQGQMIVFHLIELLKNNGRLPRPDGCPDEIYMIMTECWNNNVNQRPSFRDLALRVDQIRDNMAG

[5] = target: T2, Tyrosine-protein kinase JAK2; assay: Inhibition of JAK2 in human A431 cells assessed as erythropoietin-induced STAT5 phosphorylation at 0.001 to 10 uM after 2 hrs by ELISA; assay type: cell-based; details: A-431
[6] = target: T1, Non-receptor tyrosine-protein kinase TYK2; assay: Inhibition of Tyk2 (unknown origin) using 25 uM of ATP and Tyr3 peptide by Z'-LYTE kinase assay
[7] = Oral bioavailability in Sprague-Dawley rat at 10 mg/kg; assay type: ADME, organism-based; details: in vivo
[8] = Volume of distribution at steady state in Sprague-Dawley rat at 5 mg/kg, iv; assay type: ADME, organism-based; details: in vivo, read-out: Vdss; method in brief: as §2
[9] = target: T3, Tyrosine-protein kinase JAK3 (Homo sapiens, UniProt P52333); assay: Inhibition of JAK3 (unknown origin) using 1 mM of ATP and Tyr6 peptide by Z'-LYTE kinase assay
T3 sequence (P52333 whole entry): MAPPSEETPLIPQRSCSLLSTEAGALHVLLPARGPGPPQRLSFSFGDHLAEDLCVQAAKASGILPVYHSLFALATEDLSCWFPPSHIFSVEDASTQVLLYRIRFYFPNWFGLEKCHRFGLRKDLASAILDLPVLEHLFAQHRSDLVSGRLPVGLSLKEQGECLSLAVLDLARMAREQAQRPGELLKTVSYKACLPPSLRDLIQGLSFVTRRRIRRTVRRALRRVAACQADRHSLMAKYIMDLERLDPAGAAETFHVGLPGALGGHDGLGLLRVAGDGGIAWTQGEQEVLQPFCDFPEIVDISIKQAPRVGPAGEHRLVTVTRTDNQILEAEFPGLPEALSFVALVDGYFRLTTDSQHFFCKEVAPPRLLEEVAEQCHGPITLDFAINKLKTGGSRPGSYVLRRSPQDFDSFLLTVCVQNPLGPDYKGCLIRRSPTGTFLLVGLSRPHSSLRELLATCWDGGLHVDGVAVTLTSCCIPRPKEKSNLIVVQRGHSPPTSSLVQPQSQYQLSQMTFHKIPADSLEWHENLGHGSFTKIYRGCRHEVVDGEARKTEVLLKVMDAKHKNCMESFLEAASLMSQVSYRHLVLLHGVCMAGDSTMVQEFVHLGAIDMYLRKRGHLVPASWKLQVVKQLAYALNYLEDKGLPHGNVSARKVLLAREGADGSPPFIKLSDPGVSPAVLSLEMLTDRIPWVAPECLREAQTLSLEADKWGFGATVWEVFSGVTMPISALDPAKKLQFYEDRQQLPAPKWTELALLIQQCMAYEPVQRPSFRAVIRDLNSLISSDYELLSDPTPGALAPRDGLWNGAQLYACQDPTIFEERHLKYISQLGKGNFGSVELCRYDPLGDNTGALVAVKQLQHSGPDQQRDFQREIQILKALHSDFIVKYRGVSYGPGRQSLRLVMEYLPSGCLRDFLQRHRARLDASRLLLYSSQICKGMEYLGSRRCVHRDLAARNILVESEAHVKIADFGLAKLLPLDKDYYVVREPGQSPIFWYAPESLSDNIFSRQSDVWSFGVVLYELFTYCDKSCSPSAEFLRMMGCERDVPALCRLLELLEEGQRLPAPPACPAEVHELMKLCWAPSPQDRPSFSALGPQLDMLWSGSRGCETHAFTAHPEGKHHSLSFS

[10] = Plasma clearance in Sprague-Dawley rat at 5 mg/kg, iv; assay type: ADME, organism-based; method in brief: as §2
[11] = target: T3, Tyrosine-protein kinase JAK3; assay: Inhibition of JAK3 (unknown origin) using 16 uM of ATP and Tyr6 peptide by Z'-LYTE kinase assay
[12] = target: T4, Tyrosine-protein kinase JAK1 (Homo sapiens, UniProt P23458); assay: Inhibition of JAK1 (unknown origin) using 1 mM of ATP and Tyr6 peptide by Z'-LYTE kinase assay
T4 sequence (P23458 whole entry): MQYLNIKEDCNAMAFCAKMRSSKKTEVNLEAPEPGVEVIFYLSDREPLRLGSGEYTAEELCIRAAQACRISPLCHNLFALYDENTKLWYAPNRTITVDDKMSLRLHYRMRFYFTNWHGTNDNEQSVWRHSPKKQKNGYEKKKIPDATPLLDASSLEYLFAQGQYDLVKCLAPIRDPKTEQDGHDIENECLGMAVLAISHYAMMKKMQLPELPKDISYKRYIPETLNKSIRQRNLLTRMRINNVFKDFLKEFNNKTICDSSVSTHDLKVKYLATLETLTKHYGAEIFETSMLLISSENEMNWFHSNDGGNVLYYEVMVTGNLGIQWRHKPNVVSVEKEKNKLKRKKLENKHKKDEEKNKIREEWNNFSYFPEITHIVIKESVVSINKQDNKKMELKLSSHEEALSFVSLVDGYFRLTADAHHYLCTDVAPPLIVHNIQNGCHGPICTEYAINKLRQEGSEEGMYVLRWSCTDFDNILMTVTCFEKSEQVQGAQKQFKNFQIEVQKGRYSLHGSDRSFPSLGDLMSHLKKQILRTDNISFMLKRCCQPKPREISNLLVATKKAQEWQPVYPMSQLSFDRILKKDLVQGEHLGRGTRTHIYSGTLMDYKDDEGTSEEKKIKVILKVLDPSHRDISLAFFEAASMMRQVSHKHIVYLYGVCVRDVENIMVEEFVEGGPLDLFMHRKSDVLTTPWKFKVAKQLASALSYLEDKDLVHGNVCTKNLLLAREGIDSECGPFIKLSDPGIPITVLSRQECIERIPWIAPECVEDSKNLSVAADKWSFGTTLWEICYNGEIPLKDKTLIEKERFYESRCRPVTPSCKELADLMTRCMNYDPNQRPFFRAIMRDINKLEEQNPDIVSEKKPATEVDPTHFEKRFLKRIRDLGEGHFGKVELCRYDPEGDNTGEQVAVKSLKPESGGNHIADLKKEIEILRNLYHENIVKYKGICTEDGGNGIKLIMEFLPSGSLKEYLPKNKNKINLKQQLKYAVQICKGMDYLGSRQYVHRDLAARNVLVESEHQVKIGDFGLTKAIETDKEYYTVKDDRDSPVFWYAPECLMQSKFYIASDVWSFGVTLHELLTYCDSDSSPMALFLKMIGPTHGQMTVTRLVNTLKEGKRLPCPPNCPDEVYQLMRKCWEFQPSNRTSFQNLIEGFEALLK

[13] = species on record: Homo sapiens; assay: Selectivity ratio of IC50 for JAK3 (unknown origin) using 16 uM of ATP and Tyr6 peptide to IC50 for JAK1 (unknown origin) using 87 uM of ATP and Tyr6 peptide; method in brief: as §1
[14] = Permeability of the compound by PAMPA; assay type: physicochemical; details: read-out: permeability
[15] = target: T2, Tyrosine-protein kinase JAK2; assay: Inhibition of JAK2 (unknown origin) using 35 uM of ATP and Tyr6 peptide by Z'-LYTE kinase assay
[16] = target: T4, Tyrosine-protein kinase JAK1; assay: Inhibition of JAK1 (unknown origin) using 87 uM of ATP and Tyr6 peptide by Z'-LYTE kinase assay
[17] = target: T4, Tyrosine-protein kinase JAK1; details: A-431, 0.001 to 10 uM
[18] = species on record: Homo sapiens; assay: Selectivity ratio of IC50 for JAK2 (unknown origin) to IC50 for JAK1 (unknown origin) by cell based assay

T1 sequence (P29597 whole entry): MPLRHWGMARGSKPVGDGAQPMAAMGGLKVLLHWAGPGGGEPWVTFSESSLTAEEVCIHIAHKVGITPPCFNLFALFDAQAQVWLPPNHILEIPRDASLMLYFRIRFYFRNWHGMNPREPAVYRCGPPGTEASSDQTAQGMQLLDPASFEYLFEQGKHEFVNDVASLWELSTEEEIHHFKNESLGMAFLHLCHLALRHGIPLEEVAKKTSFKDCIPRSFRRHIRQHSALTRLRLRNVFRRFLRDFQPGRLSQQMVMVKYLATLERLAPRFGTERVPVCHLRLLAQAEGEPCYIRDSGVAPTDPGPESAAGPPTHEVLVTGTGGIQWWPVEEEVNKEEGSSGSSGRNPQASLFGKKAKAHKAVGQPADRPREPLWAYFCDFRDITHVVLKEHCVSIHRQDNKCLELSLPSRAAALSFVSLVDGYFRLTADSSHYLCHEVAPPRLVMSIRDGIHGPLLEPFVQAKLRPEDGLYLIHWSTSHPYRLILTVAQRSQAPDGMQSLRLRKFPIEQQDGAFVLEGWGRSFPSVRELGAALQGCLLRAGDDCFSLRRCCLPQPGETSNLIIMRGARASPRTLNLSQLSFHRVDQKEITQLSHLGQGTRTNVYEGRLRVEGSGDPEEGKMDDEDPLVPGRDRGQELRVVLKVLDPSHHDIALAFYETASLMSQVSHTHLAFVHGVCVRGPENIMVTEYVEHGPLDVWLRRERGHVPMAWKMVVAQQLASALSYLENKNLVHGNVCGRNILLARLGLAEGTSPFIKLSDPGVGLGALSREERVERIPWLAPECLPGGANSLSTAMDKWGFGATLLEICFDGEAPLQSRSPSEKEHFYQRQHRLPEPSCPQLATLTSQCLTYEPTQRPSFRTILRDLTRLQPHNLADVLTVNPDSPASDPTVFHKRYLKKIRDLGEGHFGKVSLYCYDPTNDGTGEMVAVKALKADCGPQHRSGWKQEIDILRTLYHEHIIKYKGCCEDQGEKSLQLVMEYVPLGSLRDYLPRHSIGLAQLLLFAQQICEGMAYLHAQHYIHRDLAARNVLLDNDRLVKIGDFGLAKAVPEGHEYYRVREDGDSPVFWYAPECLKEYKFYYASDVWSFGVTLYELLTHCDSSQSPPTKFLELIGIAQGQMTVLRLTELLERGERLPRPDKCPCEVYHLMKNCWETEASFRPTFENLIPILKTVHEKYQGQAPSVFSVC

SMILES	IC50 [1]	Ratio IC50 [2]	half-life [3]	IC50 [4]	inhibition [5]	IC50 [6]	bioavailability [7]	Vd [8]	IC50 [9]	clearance [10]	IC50 [11]	IC50 [12]	Ratio IC50 [13]	Papp [14]	IC50 [15]	IC50 [16]	inhibition [17]	Ratio IC50 [18]
NCCn1c(C2CCNCC2)nc2cc(C(N)=O)ccc21	759 µM	63	546 min	437 µM	inactive	3.7 µM	0.7%	0.5 L/kg	232 µM	6.67 mL/min/kg	1260 nM	5.7 µM	25	0.1 ×10⁻⁶ cm/s	3.15 µM	0.05 µM	inactive	–
NCCn1c(-c2cncnc2)nc2cc(C(N)=O)ccc21	–	0.5	–	–	–	2.8 µM	–	–	–	–	2500 nM	–	0.7	–	1.6 µM	3.4 µM	–	–
Cc1ccc(-c2nc3cc(C(N)=O)ccc3n2CCN)cc1	–	0.7	–	–	–	3.5 µM	–	–	–	–	2300 nM	–	0.6	–	2.6 µM	3.7 µM	–	–
NCCn1c(-c2cccnc2N)nc2cc(C(N)=O)ccc21	–	0.6	–	–	–	4.3 µM	–	–	–	–	1900 nM	–	0.2	–	4.7 µM	8.1 µM	–	–
NCCc1nc2cc(C(N)=O)ccc2n1CCN	–	29	–	–	–	3.1 µM	–	–	–	–	1500 nM	–	15	–	2.9 µM	0.1 µM	–	–
NCCn1c(-c2ccncc2)nc2cc(C(N)=O)ccc21	–	0.4	–	–	–	5.8 µM	–	–	–	–	10500 nM	–	0.3	–	13.5 µM	32.4 µM	–	–
NCCn1c(C2CCCCC2)nc2cc(C(N)=O)ccc21	–	1	–	–	–	3.3 µM	–	–	–	–	2500 nM	–	0.6	–	4.1 µM	4.3 µM	–	–
NCCn1c(-c2ccc(O)cc2)nc2cc(C(N)=O)ccc21	–	11	–	–	–	3.2 µM	–	–	–	–	2400 nM	–	20	–	1.3 µM	0.1 µM	–	–
CC[C@@H]1CN(C(=O)NCC(F)(F)F)C[C@@H]1c1cnc2cnc3[nH]ccc3n12	–	–	–	–	–	–	–	–	–	–	–	–	–	–	–	–	–	74
